As a reminder, the ΔTm is the shift of the melting midpoint relative to a reference.

Calls of active or inactive are those of the source. The rule behind the calls is not given here.

Our source for the Stability, ΔTm and Activity values is ChEMBL document CHEMBL1909556, “Synthesis and properties of novel 2'-O-alkoxymethyl-modified nucleic acids” (Bioorg Med Chem Lett, 2011).

A short description of series [1]: Nuclease stability of compound assessed as snake venom phosphodiesterase-mediated degradation at 10 uM after 2 hrs by RP-HPLC analysis. It is filed as physicochemical. In short, it runs like this: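 Snake venom phosphodiesterase digestion at 4 × 10^-4 units/ml of 10 μM oligoribonucleotide for 2 h. Buffer was 50 mM Tris-HCl pH 8.5 with 72 mM NaCl and 14 mM MgCl2. The degradation ratio was estimated by reversed-phase HPLC.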

Series [2] has as its system Nucleic Acid. Briefly: Binding affinity to A12 RNA assessed as change in melting temperature at 2 uM compound at pH 7. It is filed as nucleic-acid assay.
The subject of series [3] is Nucleic Acid. Briefly: Binding affinity to dA12 DNA assessed as change in melting temperature at 2 uM compound at pH 7. Type of series: nucleic-acid assay.

Regarding `CCOCO[C@@H]1[C@H](O)[C@@H](COP(=O)(O)O[C@H]2[C@@H](OCOCC)[C@H](n3ccc(=O)[nH]c3=O)O[C@@H]2COP(=O)(O)O[C@H]2[C@@H](OCOCC)[C@H](n3ccc(=O)[nH]c3=O)O[C@@H]2COP(=O)(O)O[C@H]2[C@@H](OCOCC)[C@H](n3ccc(=O)[nH]c3=O)O[C@@H]2COP(=O)(O)O[C@H]2[C@@H](OCOCC)[C@H](n3ccc(=O)[nH]c3=O)O[C@@H]2COP(=O)(O)O[C@H]2[C@@H](OCOCC)[C@H](n3ccc(=O)[nH]c3=O)O[C@@H]2COP(=O)(O)O[C@H]2[C@@H](OCOCC)[C@H](n3ccc(=O)[nH]c3=O)O[C@@H]2COP(=O)(O)O[C@H]2[C@@H](OCOCC)[C@H](n3ccc(=O)[nH]c3=O)O[C@@H]2COP(=O)(O)O[C@H]2[C@@H](OCOCC)[C@H](n3ccc(=O)[nH]c3=O)O[C@@H]2COP(=O)(O)O[C@H]2[C@@H](OCOCC)[C@H](n3ccc(=O)[nH]c3=O)O[C@@H]2COP(=O)(O)O[C@H]2[C@@H](OCOCC)[C@H](n3ccc(=O)[nH]c3=O)O[C@@H]2COP(=O)(O)O[C@H]2[C@@H](OCOCC)[C@H](n3ccc(=O)[nH]c3=O)O[C@@H]2CO)O[C@H]1n1ccc(=O)[nH]c1=O`, the Stability result in series [1] is recorded as “Unstable”. The ΔTm with Nucleic Acid [2] is -2.5 °C.

Take `O=c1ccn([C@@H]2O[C@H](COP(=O)(O)O[C@H]3[C@@H](OCOCC(F)(F)F)[C@H](n4ccc(=O)[nH]c4=O)O[C@@H]3COP(=O)(O)O[C@H]3[C@@H](OCOCC(F)(F)F)[C@H](n4ccc(=O)[nH]c4=O)O[C@@H]3COP(=O)(O)O[C@H]3[C@@H](OCOCC(F)(F)F)[C@H](n4ccc(=O)[nH]c4=O)O[C@@H]3COP(=O)(O)O[C@H]3[C@@H](OCOCC(F)(F)F)[C@H](n4ccc(=O)[nH]c4=O)O[C@@H]3COP(=O)(O)O[C@H]3[C@@H](OCOCC(F)(F)F)[C@H](n4ccc(=O)[nH]c4=O)O[C@@H]3COP(=O)(O)O[C@H]3[C@@H](OCOCC(F)(F)F)[C@H](n4ccc(=O)[nH]c4=O)O[C@@H]3COP(=O)(O)O[C@H]3[C@@H](OCOCC(F)(F)F)[C@H](n4ccc(=O)[nH]c4=O)O[C@@H]3COP(=O)(O)O[C@H]3[C@@H](OCOCC(F)(F)F)[C@H](n4ccc(=O)[nH]c4=O)O[C@@H]3COP(=O)(O)O[C@H]3[C@@H](OCOCC(F)(F)F)[C@H](n4ccc(=O)[nH]c4=O)O[C@@H]3COP(=O)(O)O[C@H]3[C@@H](OCOCC(F)(F)F)[C@H](n4ccc(=O)[nH]c4=O)O[C@@H]3COP(=O)(O)O[C@H]3[C@@H](OCOCC(F)(F)F)[C@H](n4ccc(=O)[nH]c4=O)O[C@@H]3CO)[C@@H](O)[C@H]2OCOCC(F)(F)F)c(=O)[nH]1`: the ΔTm in the series with Nucleic Acid [2] amounted to 4.5 °C.

As for `O=c1ccn([C@@H]2O[C@H](COP(=O)(O)O[C@H]3[C@@H](OCOCC(Cl)Cl)[C@H](n4ccc(=O)[nH]c4=O)O[C@@H]3COP(=O)(O)O[C@H]3[C@@H](OCOCC(Cl)Cl)[C@H](n4ccc(=O)[nH]c4=O)O[C@@H]3COP(=O)(O)O[C@H]3[C@@H](OCOCC(Cl)Cl)[C@H](n4ccc(=O)[nH]c4=O)O[C@@H]3COP(=O)(O)O[C@H]3[C@@H](OCOCC(Cl)Cl)[C@H](n4ccc(=O)[nH]c4=O)O[C@@H]3COP(=O)(O)O[C@H]3[C@@H](OCOCC(Cl)Cl)[C@H](n4ccc(=O)[nH]c4=O)O[C@@H]3COP(=O)(O)O[C@H]3[C@@H](OCOCC(Cl)Cl)[C@H](n4ccc(=O)[nH]c4=O)O[C@@H]3COP(=O)(O)O[C@H]3[C@@H](OCOCC(Cl)Cl)[C@H](n4ccc(=O)[nH]c4=O)O[C@@H]3COP(=O)(O)O[C@H]3[C@@H](OCOCC(Cl)Cl)[C@H](n4ccc(=O)[nH]c4=O)O[C@@H]3COP(=O)(O)O[C@H]3[C@@H](OCOCC(Cl)Cl)[C@H](n4ccc(=O)[nH]c4=O)O[C@@H]3COP(=O)(O)O[C@H]3[C@@H](OCOCC(Cl)Cl)[C@H](n4ccc(=O)[nH]c4=O)O[C@@H]3COP(=O)(O)O[C@H]3[C@@H](OCOCC(Cl)Cl)[C@H](n4ccc(=O)[nH]c4=O)O[C@@H]3CO)[C@@H](O)[C@H]2OCOCC(Cl)Cl)c(=O)[nH]1`, in series [1], the Stability result is recorded as “Unstable”. Further, the outcome in the series on Nucleic Acid [3] was inactive. In addition, the ΔTm in the series on Nucleic Acid [2] stood at 10.8 °C.

As for `O=c1ccn([C@@H]2O[C@H](COP(=O)(O)O[C@H]3[C@@H](O)[C@H](n4ccc(=O)[nH]c4=O)O[C@@H]3COP(=O)(O)O[C@H]3[C@@H](O)[C@H](n4ccc(=O)[nH]c4=O)O[C@@H]3COP(=O)(O)O[C@H]3[C@@H](O)[C@H](n4ccc(=O)[nH]c4=O)O[C@@H]3COP(=O)(O)O[C@H]3[C@@H](O)[C@H](n4ccc(=O)[nH]c4=O)O[C@@H]3COP(=O)(O)O[C@H]3[C@@H](O)[C@H](n4ccc(=O)[nH]c4=O)O[C@@H]3COP(=O)(O)O[C@H]3[C@@H](O)[C@H](n4ccc(=O)[nH]c4=O)O[C@@H]3COP(=O)(O)O[C@H]3[C@@H](O)[C@H](n4ccc(=O)[nH]c4=O)O[C@@H]3COP(=O)(O)O[C@H]3[C@@H](O)[C@H](n4ccc(=O)[nH]c4=O)O[C@@H]3COP(=O)(O)O[C@H]3[C@@H](O)[C@H](n4ccc(=O)[nH]c4=O)O[C@@H]3COP(=O)(O)O[C@H]3[C@@H](O)[C@H](n4ccc(=O)[nH]c4=O)O[C@@H]3COP(=O)(O)O[C@H]3[C@@H](O)[C@H](n4ccc(=O)[nH]c4=O)O[C@@H]3CO)[C@@H](O)[C@H]2O)c(=O)[nH]1`, the ΔTm with Nucleic Acid [2] is 0 °C.

`N#CCCOCO[C@@H]1[C@H](O)[C@@H](COP(=O)(O)O[C@H]2[C@@H](OCOCCC#N)[C@H](n3ccc(=O)[nH]c3=O)O[C@@H]2COP(=O)(O)O[C@H]2[C@@H](OCOCCC#N)[C@H](n3ccc(=O)[nH]c3=O)O[C@@H]2COP(=O)(O)O[C@H]2[C@@H](OCOCCC#N)[C@H](n3ccc(=O)[nH]c3=O)O[C@@H]2COP(=O)(O)O[C@H]2[C@@H](OCOCCC#N)[C@H](n3ccc(=O)[nH]c3=O)O[C@@H]2COP(=O)(O)O[C@H]2[C@@H](OCOCCC#N)[C@H](n3ccc(=O)[nH]c3=O)O[C@@H]2COP(=O)(O)O[C@H]2[C@@H](OCOCCC#N)[C@H](n3ccc(=O)[nH]c3=O)O[C@@H]2COP(=O)(O)O[C@H]2[C@@H](OCOCCC#N)[C@H](n3ccc(=O)[nH]c3=O)O[C@@H]2COP(=O)(O)O[C@H]2[C@@H](OCOCCC#N)[C@H](n3ccc(=O)[nH]c3=O)O[C@@H]2COP(=O)(O)O[C@H]2[C@@H](OCOCCC#N)[C@H](n3ccc(=O)[nH]c3=O)O[C@@H]2COP(=O)(O)O[C@H]2[C@@H](OCOCCC#N)[C@H](n3ccc(=O)[nH]c3=O)O[C@@H]2COP(=O)(O)O[C@H]2[C@@H](OCOCCC#N)[C@H](n3ccc(=O)[nH]c3=O)O[C@@H]2CO)O[C@H]1n1ccc(=O)[nH]c1=O`: the Stability entry in series [1] was “Stable”. Further, the ΔTm in the series on Nucleic Acid [2] came out at 2.8 °C.

In the case of `O=c1ccn([C@@H]2O[C@H](COP(=O)(O)O[C@H]3[C@@H](OCOCC(F)F)[C@H](n4ccc(=O)[nH]c4=O)O[C@@H]3COP(=O)(O)O[C@H]3[C@@H](OCOCC(F)F)[C@H](n4ccc(=O)[nH]c4=O)O[C@@H]3COP(=O)(O)O[C@H]3[C@@H](OCOCC(F)F)[C@H](n4ccc(=O)[nH]c4=O)O[C@@H]3COP(=O)(O)O[C@H]3[C@@H](OCOCC(F)F)[C@H](n4ccc(=O)[nH]c4=O)O[C@@H]3COP(=O)(O)O[C@H]3[C@@H](OCOCC(F)F)[C@H](n4ccc(=O)[nH]c4=O)O[C@@H]3COP(=O)(O)O[C@H]3[C@@H](OCOCC(F)F)[C@H](n4ccc(=O)[nH]c4=O)O[C@@H]3COP(=O)(O)O[C@H]3[C@@H](OCOCC(F)F)[C@H](n4ccc(=O)[nH]c4=O)O[C@@H]3COP(=O)(O)O[C@H]3[C@@H](OCOCC(F)F)[C@H](n4ccc(=O)[nH]c4=O)O[C@@H]3COP(=O)(O)O[C@H]3[C@@H](OCOCC(F)F)[C@H](n4ccc(=O)[nH]c4=O)O[C@@H]3COP(=O)(O)O[C@H]3[C@@H](OCOCC(F)F)[C@H](n4ccc(=O)[nH]c4=O)O[C@@H]3COP(=O)(O)O[C@H]3[C@@H](OCOCC(F)F)[C@H](n4ccc(=O)[nH]c4=O)O[C@@H]3CO)[C@@H](O)[C@H]2OCOCC(F)F)c(=O)[nH]1`, the ΔTm with Nucleic Acid [2] was 3.5 °C.

As to `O=c1ccn([C@@H]2O[C@H](COP(=O)(O)O[C@H]3[C@@H](OCOCC(Cl)(Cl)Cl)[C@H](n4ccc(=O)[nH]c4=O)O[C@@H]3COP(=O)(O)O[C@H]3[C@@H](OCOCC(Cl)(Cl)Cl)[C@H](n4ccc(=O)[nH]c4=O)O[C@@H]3COP(=O)(O)O[C@H]3[C@@H](OCOCC(Cl)(Cl)Cl)[C@H](n4ccc(=O)[nH]c4=O)O[C@@H]3COP(=O)(O)O[C@H]3[C@@H](OCOCC(Cl)(Cl)Cl)[C@H](n4ccc(=O)[nH]c4=O)O[C@@H]3COP(=O)(O)O[C@H]3[C@@H](OCOCC(Cl)(Cl)Cl)[C@H](n4ccc(=O)[nH]c4=O)O[C@@H]3COP(=O)(O)O[C@H]3[C@@H](OCOCC(Cl)(Cl)Cl)[C@H](n4ccc(=O)[nH]c4=O)O[C@@H]3COP(=O)(O)O[C@H]3[C@@H](OCOCC(Cl)(Cl)Cl)[C@H](n4ccc(=O)[nH]c4=O)O[C@@H]3COP(=O)(O)O[C@H]3[C@@H](OCOCC(Cl)(Cl)Cl)[C@H](n4ccc(=O)[nH]c4=O)O[C@@H]3COP(=O)(O)O[C@H]3[C@@H](OCOCC(Cl)(Cl)Cl)[C@H](n4ccc(=O)[nH]c4=O)O[C@@H]3COP(=O)(O)O[C@H]3[C@@H](OCOCC(Cl)(Cl)Cl)[C@H](n4ccc(=O)[nH]c4=O)O[C@@H]3COP(=O)(O)O[C@H]3[C@@H](OCOCC(Cl)(Cl)Cl)[C@H](n4ccc(=O)[nH]c4=O)O[C@@H]3CO)[C@@H](O)[C@H]2OCOCC(Cl)(Cl)Cl)c(=O)[nH]1`, the Stability result in series [1] is given as “Unstable”. Moreover, the ΔTm with Nucleic Acid [2] was -0.8 °C.

For the compound `O=c1ccn([C@@H]2O[C@H](COP(=O)(O)O[C@H]3[C@@H](OCOCCCl)[C@H](n4ccc(=O)[nH]c4=O)O[C@@H]3COP(=O)(O)O[C@H]3[C@@H](OCOCCCl)[C@H](n4ccc(=O)[nH]c4=O)O[C@@H]3COP(=O)(O)O[C@H]3[C@@H](OCOCCCl)[C@H](n4ccc(=O)[nH]c4=O)O[C@@H]3COP(=O)(O)O[C@H]3[C@@H](OCOCCCl)[C@H](n4ccc(=O)[nH]c4=O)O[C@@H]3COP(=O)(O)O[C@H]3[C@@H](OCOCCCl)[C@H](n4ccc(=O)[nH]c4=O)O[C@@H]3COP(=O)(O)O[C@H]3[C@@H](OCOCCCl)[C@H](n4ccc(=O)[nH]c4=O)O[C@@H]3COP(=O)(O)O[C@H]3[C@@H](OCOCCCl)[C@H](n4ccc(=O)[nH]c4=O)O[C@@H]3COP(=O)(O)O[C@H]3[C@@H](OCOCCCl)[C@H](n4ccc(=O)[nH]c4=O)O[C@@H]3COP(=O)(O)O[C@H]3[C@@H](OCOCCCl)[C@H](n4ccc(=O)[nH]c4=O)O[C@@H]3COP(=O)(O)O[C@H]3[C@@H](OCOCCCl)[C@H](n4ccc(=O)[nH]c4=O)O[C@@H]3COP(=O)(O)O[C@H]3[C@@H](OCOCCCl)[C@H](n4ccc(=O)[nH]c4=O)O[C@@H]3CO)[C@@H](O)[C@H]2OCOCCCl)c(=O)[nH]1`, in series [1], the Stability entry is “Unstable”. In the series with Nucleic Acid [3], the outcome was inactive. Further, the shift in melting temperature (ΔTm) with Nucleic Acid [2] amounted to 11 °C.
